According to ChEMBL document CHEMBL1141109, “Synthesis of an estrogen receptor beta-selective radioligand: 5-[18F]fluoro-(2R,3S)-2,3-bis(4-hydroxyphenyl)pentanenitrile and comparison of in vivo distribution with 16alpha-[18F]fluoro-17beta-estradiol” (J Med Chem, 2005):

How the values were obtained:
[1] = Biodistribution of [18F]FEDPN in alpha estrogen receptor knock out mouse heart after 30 min; (n=3); assay type: ADME, organism-based; settings: in vivo, 0.5 h
In short: (§1)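 ERKO female mice (αERKO or βERKO), rested 48 h after shipping, placed on estrogen-free chow, and staged by daily vaginal smears. Injected in a nonestrous stage with 11 µCi [18F]FEDPN in 130 µL of 10% ethanol/saline. Killed at 30 min, 1 h or 2 h. Organs counted and reported as %ID/g ± SD, three animals per point.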

[2] = Biodistribution of [18F]-FEDPN in beta estrogen receptor knock out mouse thymus after 30 min; (n=3); assay type: ADME, organism-based; settings: in vivo, 0.5 h; in short: as §1
[3] = Biodistribution of [18F]FEDPN in alpha estrogen receptor knock out mouse thymus after 30 min; (n=3); assay type: ADME, organism-based; settings: in vivo, 0.5 h
In short: (§2)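 αERKO and βERKO mice, staged by daily vaginal smears and kept on estrogen-free chow, were studied in a nonestrous stage. Each mouse received 11 μCi of tracer in 130 μL of 10% ethanol/saline. Mice were killed at 30 min, 1 h or 2 h (n = 3 each). Organs were removed, blotted, weighed and gamma-counted against an injectate standard. Uptake is given as %ID/g ± SD.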

[4] = Biodistribution of [18F]FEDPN in beta estrogen receptor knock out mouse ovaries after 30 min; (n=3); assay type: ADME, organism-based, Female gonad; settings: in vivo, 0.5 h; in short: as §2
[5] = Biodistribution of [18F]FEDPN in alpha estrogen receptor knock out mouse heart after 1 h; (n=3); assay type: ADME, organism-based; settings: in vivo; in short: as §1
[6] = Biodistribution of [18F]-FEDPN in rat ovaries after 1 hr when given in tail vein; (n=5); assay type: ADME, organism-based, Female gonad; settings: in vivo, iv
In short: (§3)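 Immature female Sprague–Dawley rats (<25 days old) anesthetized with isoflurane/O2. Given 20 µCi tracer by tail vein in 150 µL of 20% ethanol/saline. […] Killed at 30 min, 1 h or 2 h. Blood and organs blotted, weighed and gamma-counted against a standard dilution of the injectate. Reported as %ID/g ± SD, n=5.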

[7] = Biodistribution of [18F]FEDPN in rat liver after 30 min when given in tail vein; (n=5); assay type: ADME, organism-based; settings: in vivo, iv, 0.5 h
In short: (§4)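 Immature female Sprague–Dawley rats (<25 days old) under isoflurane/O2 got 20 µCi tracer in 150 µL 20% ethanol/saline by tail vein. […] Rats were killed at 30 min, 1 h or 2 h. Organs were blotted, weighed and gamma-counted against an injectate standard. Data are %ID/g ± SD, five rats per point.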

[8] = Biodistribution of [18F]FEDPN in alpha estrogen receptor knock out mouse fat after 2 h; (n=3); assay type: ADME, organism-based, Adipose tissue; settings: in vivo; in short: as §1
[9] = Biodistribution of [18F]FEDPN in beta estrogen receptor knock out mouse bone after 2 h; (n=3); assay type: ADME, organism-based, Bone element; settings: in vivo; in short: as §2
[10] = Biodistribution of [18F]FEDPN in alpha estrogen receptor knock out mouse bone after 1 h; (n=3); assay type: ADME, organism-based, Bone element; settings: in vivo; in short: as §1
[11] = Biodistribution of [18F]FEDPN in rat bone after 1 h when given in tail vein; (n=5); assay type: ADME, organism-based, Bone element; settings: in vivo, iv; in short: as §4
[12] = Biodistribution of [18F]FEDPN in rat blood after 2 h when given in tail vein; (n=5); assay type: ADME, organism-based; settings: in vivo, iv; in short: as §4
[13] = Biodistribution of [18F]-FEDPN in rat liver after 2 hr when given in tail vein; (n=5); assay type: ADME, organism-based; settings: in vivo, iv; in short: as §3
[14] = Biodistribution of [18F]-FEDPN in rat muscle after 2 hr when given in tail vein; (n=5); assay type: ADME, organism-based, Muscle tissue; settings: in vivo, iv; in short: as §3
[15] = Biodistribution of [18F]-FEDPN in rat thymus after 1 hr when given in tail vein; (n=5); assay type: ADME, organism-based; settings: in vivo, iv; in short: as §3
[16] = Biodistribution of [18F]-FEDPN in rat uterus after 1 hr when given in tail vein; (n=5); assay type: ADME, organism-based; settings: in vivo, iv; in short: as §3
[17] = Biodistribution of [18F]FEDPN in rat ovaries after 1 h block when given in tail vein; (n=5); assay type: ADME, organism-based, Female gonad; settings: in vivo, iv; in short: as §4
[18] = Biodistribution of [18F]FEDPN in beta estrogen receptor knock out mouse heart after 1 h; (n=3); assay type: ADME, organism-based; settings: in vivo; in short: as §2
[19] = Biodistribution of [18F]FEDPN in beta estrogen receptor knock out mouse liver after 1 h; (n=3); assay type: ADME, organism-based; settings: in vivo; in short: as §2
[20] = Biodistribution of [18F]FEDPN in alpha estrogen receptor knock out mouse blood after 2 h; (n=3); assay type: ADME, organism-based; settings: in vivo; in short: as §1
[21] = Biodistribution of [18F]FEDPN in alpha estrogen receptor knock out mouse brain after 1 h; (n=3); assay type: ADME, organism-based; settings: in vivo; in short: as §1
[22] = Biodistribution of [18F]FEDPN in alpha estrogen receptor knock out mouse kidney after 1 h; (n=3); assay type: ADME, organism-based; settings: in vivo; in short: as §1
[23] = Biodistribution of [18F]FEDPN in alpha estrogen receptor knock out mouse muscle after 1 h; (n=3); assay type: ADME, organism-based, Muscle tissue; settings: in vivo; in short: as §2
[24] = Biodistribution of [18F]FEDPN in alpha estrogen receptor knock out mouse muscle after 2 h; (n=3); assay type: ADME, organism-based, Muscle tissue; settings: in vivo; in short: as §2
[25] = Biodistribution of [18F]FES in beta estrogen receptor knock out mouse blood after 30 min(n=2); mice in nonestrus stage; assay type: ADME, organism-based; settings: in vivo, 0.5 h
[26] = Biodistribution of [18F]FES in beta estrogen receptor knock out mouse brain after 30 min(n=2); mice in nonestrus stage; assay type: ADME, organism-based; settings: in vivo, 0.5 h
[27] = Biodistribution of [18F]FES in beta estrogen receptor knock out mouse spleen after 30 min(n=2); mice in nonestrus stage; assay type: ADME, organism-based; settings: in vivo, 0.5 h
[28] = Biodistribution of [18F]FES in alpha estrogen receptor knock out mouse ovaries after 1 h; (n=3); assay type: ADME, organism-based, Female gonad; settings: in vivo
In short: (§5)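 Female αERKO mice were rested 48 h after shipping and fed estrogen-free chow. They were staged by daily vaginal smears and studied in diestrus. Each received 13 µCi [18F]FES in 100 µL 10% ethanol/saline and was sacrificed at 30 min, 1 h or 2 h (n = 3 per time). Tissue uptake is given as %ID/g ± SD.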

[29] = Biodistribution of [18F]FES in alpha estrogen receptor knock out mouse ovaries after 2 h; (n=3); assay type: ADME, organism-based, Female gonad; settings: in vivo; in short: as §5
[30] = Biodistribution of [18F]FES in beta estrogen receptor knock out mouse heart after 2 h; (n=3); assay type: ADME, organism-based; settings: in vivo
[31] = Biodistribution of [18F]FES in beta estrogen receptor knock out mouse liver after 1 h; (n=3); assay type: ADME, organism-based; settings: in vivo
[32] = Biodistribution of [18F]FES in alpha estrogen receptor knock out mouse brain after 1 h; (n=3); assay type: ADME, organism-based; settings: in vivo
In short: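 αERKO mice were kept on estrogen-free chow and studied in diestrus, as staged by vaginal smear. Each was injected with 13 µCi tracer in 100 µL 10% ethanol/saline and killed at 30 min, 1 h or 2 h (n = 3 each). Organ activity was gamma-counted and expressed as %ID/g ± SD.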

[33] = Biodistribution of [18F]-FES in beta estrogen receptor knock out mouse thymus after 1 h; (n=3); assay type: ADME, organism-based; settings: in vivo
In short: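 Female βERKO mice in estrus were used because repeated swabbing had induced pseudopregnancy. They were fed estrogen-free chow. Each received 13 µCi [18F]FES in 100 µL 10% ethanol/saline and was sacrificed at 30 min, 1 h or 2 h (n = 3 each). Tissue uptake is given as %ID/g ± SD.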

[34] = Biodistribution of [18F]FES in beta estrogen receptor knock out mouse uterus after 1 h; (n=3); assay type: ADME, organism-based; settings: in vivo
[35] = Biodistribution of [18F]FES in alpha estrogen receptor knock out mouse uterus after 1 h; (n=3); assay type: ADME, organism-based; settings: in vivo
[36] = Biodistribution of [18F]FES in beta estrogen receptor knock out mouse kidney after 30 min; (n=3); assay type: ADME, organism-based; settings: in vivo, 0.5 h

**Q.** Which Biodistribution [1] does the source give for `N#C[C@H](c1ccc(O)cc1)[C@@H](CCF)c1ccc(O)cc1` here?
**A.** Its Biodistribution is 1.57 %ID/g.

**Q.** And the Biodistribution [2]?
**A.** Its Biodistribution is 1.2 %ID/g.

**Q.** What about the Biodistribution [3] of the same molecule?
**A.** Its Biodistribution is 1.27 %ID/g.

**Q.** What about the Biodistribution [4] of the same molecule?
**A.** The Biodistribution was 1.4 %ID/g.

**Q.** And the Biodistribution [5]?
**A.** The Biodistribution was 0.74 %ID/g.

**Q.** And the Biodistribution [6]?
**A.** Its Biodistribution is 0.67 %ID/g.

**Q.** What about the Biodistribution [7] of the same molecule?
**A.** The Biodistribution was 1.42 %ID/g.

**Q.** What about the Biodistribution [8] of the same molecule?
**A.** The Biodistribution was 0.09 %ID/g.

**Q.** What about the Biodistribution [9] of the same molecule?
**A.** Its Biodistribution is 5.15 %ID/g.

**Q.** What about the Biodistribution [10] of the same molecule?
**A.** Its Biodistribution is 4.13 %ID/g.

**Q.** And the Biodistribution [11]?
**A.** The Biodistribution was 2.22 %ID/g.

**Q.** What about the Biodistribution [12] of the same molecule?
**A.** Its Biodistribution is 0.24 %ID/g.

**Q.** And the Biodistribution [13]?
**A.** Its Biodistribution is 0.62 %ID/g.

**Q.** What about the Biodistribution [14] of the same molecule?
**A.** The Biodistribution was 0.09 %ID/g.

**Q.** What about the Biodistribution [15] of the same molecule?
**A.** Its Biodistribution is 0.29 %ID/g.

**Q.** And the Biodistribution [16]?
**A.** The Biodistribution was 0.74 %ID/g.

**Q.** What about the Biodistribution [17] of the same molecule?
**A.** Its Biodistribution is 0.26 %ID/g.

**Q.** What about the Biodistribution [18] of the same molecule?
**A.** The Biodistribution was 0.43 %ID/g.

**Q.** What about the Biodistribution [19] of the same molecule?
**A.** Its Biodistribution is 3.79 %ID/g.

**Q.** And the Biodistribution [20]?
**A.** The Biodistribution was 0.23 %ID/g.

**Q.** And the Biodistribution [21]?
**A.** Its Biodistribution is 0.51 %ID/g.

**Q.** And the Biodistribution [22]?
**A.** The Biodistribution was 2.97 %ID/g.

**Q.** And the Biodistribution [23]?
**A.** The Biodistribution was 0.59 %ID/g.

**Q.** What about the Biodistribution [24] of the same molecule?
**A.** Its Biodistribution is 0.36 %ID/g.

**Q.** Which results are given for `C[C@]12CC[C@@H]3c4ccc(O)cc4CC[C@H]3[C@@H]1C[C@@H](F)[C@@H]2O` [FLUOROESTRADIOL]?
**A.** Biodistribution [25]: 0.73 %ID/g; Biodistribution [26]: 0.81 %ID/g; Biodistribution [27]: 1.29 %ID/g; Biodistribution [28]: 0.49 %ID/g; Biodistribution [29]: 0.18 %ID/g; Biodistribution [30]: 0.2 %ID/g; Biodistribution [31]: 5.85 %ID/g; Biodistribution [32]: 0.07 %ID/g; Biodistribution [33]: 0.92 %ID/g; Biodistribution [34]: 9.81 %ID/g; Biodistribution [35]: 0.82 %ID/g; Biodistribution [36]: 3.83 %ID/g
